Source: PubChem BioAssay (several laboratories)
bCat nuc transl = modulators of beta-catenin nuclear translocation, primary screen, imaging, HeLa cells, immunofluorescence, high-content; nuclear translocation activity, % at 5 µM; actives 0.3% (n = 190,000); AID 1665, 2009;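 active means nuclear translocation activity above 50% at 5 µM, with a well cell count of 50 or more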;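 further: per-cell ratio of nuclear to cytoplasmic median beta-catenin stain intensity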
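test system = HeLa cells, endogenous beta-catenin | dosing = single 5 µM dose plus 0.02–20 µM confirmation series | times = compound treatment 24 h, 37°C, 5% CO2 | technique = beta-catenin immunofluorescence imaging with DAPI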
L major viab = Leishmania major promastigote growth inhibition, primary screen | Leishmania major promastigotes, resazurin fluorescence viability | inhibition, % at 10 µM | actives 9% (n = 200,000) | AID 1063, 2008; in the data active means inhibition above about 50%;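 further: promastigotes grown with compound for 44 hours at 28 °C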
Autophagy mod = autophagy modulators in MEF cells, primary screen, imaging, high-content, MEF GFP-LC3; MEF GFP-LC3 puncta imaging; test concentration mostly 10 µM; calls only at 10 µM (by protocol); actives 0.98% (n = 190,000); AID 463193, 2010;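 active means percentage of spot-positive cells more than 3 SD above its plate mean, without a fluorescence outlier flag or 80% toxicity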
Dynein cargo inh = inhibitors of GR-EGFP nuclear translocation, primary screen, dynein cargo transport inhibitor project, imaging, high-content, 3617.4 mouse cells | test concentration mostly 20 µM; stimulated with dexamethasone, 1 µM; stronger effect = lower value | actives 0.47% (n = 220,000) | z-score, hits read low | AID 1381, 2008;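 active means plate z-score of nuclear minus cytoplasmic receptor signal below a set negative limit, without overly bright fluorescence or cell loss, cut at about -3.5 in these data, passing the limit was not always enough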;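 further: z-score of nuclear minus cytoplasmic ring GR-EGFP intensity difference per well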
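Medium: Induction medium lacking tetracycline, stripped serum | Probe or stimulus: 1.0 µM final dexamethasone stimulus | Schedule: 48 h induction, then 1 h compound, then 30 min agonist, 37 °C | Signal: Automated 10x imaging of fixed Hoechst-stained cells | Evaluation: Per-cell GR-EGFP intensity, nucleus versus surrounding cytoplasmic ring, well-averaged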
CHOP inh = inhibitors of CHOP promoter induction, primary screen, cell-based, unfolded protein response, luciferase reporter; actives 3.8% (n = 220,000); inhibition, % at 10 µM; CHO-K1 CHOP-promoter luciferase, tunicamycin-induced, 15-18 h;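 active means compounds that reduced the stress-induced luciferase reporter signal by more than about 70% of percent inhibition, limit read from the data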
MT stabilize HCS = microtubule stabilizers in HeLa cells, primary screen, imaging, high-content imaging; HeLa tubulin immunostaining HCS, 24 h; share of cells brighter than vehicle mean+2SD; % tubulin-high responders, % at 10 µM; actives 0.83% (n = 200,000); AID 2205, 2009;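 active means plate Z-score above 3 for both tubulin-high and condensed-nucleus cell shares, with cell loss under 80%, at 10 µM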;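 further: anti alpha tubulin signal scored within the nucleus-defined area of each cell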
Hits are given with their value; - = inactive; . = not tested or not shown; + = active, no number. Only some compounds are listed: those with a hit (about 12% of all), similar ones and a draw of the others.

SMILES	bCat nuc transl	L major viab	Autophagy mod	Dynein cargo inh	CHOP inh	MT stabilize HCS
COc1ccc(-c2csc(N3C(=O)C4C5c6ccccc6C(c6ccccc65)C4C3=O)n2)cc1 (stereo unspecified)	-	60	-	-	-	-
COc1ccc(N2C(=S)NC(C)(C)CC2(C)c2ccc(OC(C)=O)cc2OC(C)=O)cc1 (stereo unspecified)	-	-	-	-	-	-
Cc1cc2cc(CNC(=O)Nc3ccccc3)ccc2[nH]1	-	-	-	-	-	-
COc1ccc2nc(Nc3ccccc3)sc2c1	-	-	-	-	-	-
S=C(Nc1ccccc1)Nc1nc2ccccc2n1CCOc1ccc(Cl)cc1	-	66	-	-	-	-
CCOC(=O)C1(CCCc2ccccc2)CCN(C(=O)CCC2=NNC(=O)CC2)CC1	-	-	-	-	-	-
CSc1ccccc1NC(=O)CN(C)Cc1ccc(Br)cc1	-	-	-	-	80.3	-
CCn1c(SCC(=O)NCc2ccccc2)nc2ccccc2c1=O	-	-	-	-	-	-
O=C(COc1ccc(S(=O)(=O)N2CCCC2)cc1)NCC1CCCO1 (stereo unspecified)	-	-	-	-	-	-
O=C(O)CC/C(=N/Nc1ncc(C(F)(F)F)cc1Cl)C(=O)O	-	-	-	-	-	-
COC(=O)C1=CN(CCCN2CCCC2=O)C=C(C(=O)OC)C1c1cccs1	.	-	-	-	-	-
S=C(NCc1ccccc1)NC1CCCCC1	-	-	-	-	-	-
O=C(Nc1nc(-c2ccccc2)cs1)Nc1ccc(F)cc1F	-	-	-	-	89	-
CCOC(=O)c1ccc(NC(=O)CSc2nc3ncccc3[nH]2)cc1	-	63	-	-	-	-
COC(=O)C1=C(C)N(Cc2ccco2)C(=O)N[C@H]1c1ccc(Br)cc1	.	-	-	-	-	-
Cc1ccc(Cn2ccc(NC(=O)c3cc(CC(C)C)on3)n2)cc1	-	-	-	-	76.3	-
CCCC(=O)OCC(=O)c1[nH]c(C)c(C(C)=O)c1C	-	-	-	-	-	-
O=C(CN1CCC(c2nc3ccccc3s2)CC1)NCc1ccccc1	-	87	-	-	-	-
COc1ccc(C(c2nnnn2C2CCCC2)N2CCC(C)CC2)c(OC)c1 (stereo unspecified)	-	99.3	-	-	-	-
O=C(CN1C(=O)NC2(CCCc3ccccc32)C1=O)Nc1cccc(S(=O)(=O)N2CCCCC2)c1 (stereo unspecified)	-	-	-	-	-	-
CCOC(=O)C1(Cc2ccccc2)CCCN(C2CCCC2)C1 (stereo unspecified)	-	76	-	-	-	-
CC1=NN(Cc2ccccc2)C(=O)/C1=C\c1ccc(N(C)C)cc1	-	-	-	-	-	-
N#Cc1nc(COc2ccccc2F)oc1NCCc1ccccc1	-	-	-	-	79.6	-
COc1ccc(N2CCN(CC(O)COc3ccc4c(c3)CCC4)CC2)cc1 (stereo unspecified)	.	92	-	-	-	-
CCCCC(CC)C(=O)Nc1ccc(Nc2ccccc2)cc1 (stereo unspecified)	-	99	-	-	-	-
SMILES	bCat nuc transl	L major viab	Autophagy mod	Dynein cargo inh	CHOP inh	MT stabilize HCS
O=C(NCc1cccnc1)c1ccc(CN2CCc3ccccc3C2)cc1	-	63	-	-	-	-
COC(=O)c1cccnc1NC(=S)NNC(=O)c1ccccc1	.	-	-	-	-	-
Cc1ccc(/C=N/Nc2nc(N3CCOCC3)nc(N3CCOCC3)n2)o1	-	-	-	-	-	-
COc1cc(C(=S)N2CCOCC2)ccc1OC(=O)/C=C/c1ccco1	-	-	-	-	-	-
COc1cc(SC)ccc1C(=O)Nc1c(Cl)cncc1Cl	-	95.4	-	-	-	-
COC(=O)[C@@]1(Cc2ccc(OC)cc2)[C@H]2c3cc(C(=O)N(C)C)n(C[C@H](O)CO)c3C[C@H]2CN1C(=O)c1ccccc1	-	-	-	-	-	-
COc1ccc(C2C(C#N)=C(/N=C/N3CCN(C)CC3)OC3=C2C(=O)CC(C)(C)C3)cc1 (stereo unspecified)	-	100	-	-	-	-
CCOc1cc(C=O)cc(Br)c1OCC(N)=O	-	-	-	-	-	-
Clc1ccc2c(c1)C(C1=NCCN1)c1ccccc1CS2 (stereo unspecified)	.	-	-	-	-	24.1
CCC(C)NCCOCCOc1ccc(F)cc1 (stereo unspecified)	.	95	-	-	-	-
COc1ccc(S(=O)(=O)N(CC(=O)Nc2ccc(S(=O)(=O)N3CCOCC3)cc2)c2ccccc2)cc1	-	-	-	-	-	-
CCOC(=O)C1CCCN(Cc2cn[nH]c2-c2ccc(F)cc2F)C1 (stereo unspecified)	-	-	+	-	-	-
Cn1c(CSc2ncccn2)nnc1SCC(=O)N1CCCC1	-	-	-	-	-	-
COc1ccc(C(=O)Nc2nc3ccc4nc(C)sc4c3s2)cc1	-	-	-	-	-	-
CCc1nnc(NC(=O)CSc2nc(C)c3c(c2C#N)CCCC3)s1	-	-	-	-	-	26
CC(CCc1ccccc1)NC(=O)CN1CCN(Cc2ccc(Cl)cc2)C1=O (stereo unspecified)	.	-	-	-	-	-
COc1ccc(NC(C)=O)cc1S(=O)(=O)N1CCN(C/C=C/c2ccccc2)CC1	-	-	-	-	-	-
O=C(/C=C/c1cccs1)N1CCC2(CC1)Oc1ccc(Cl)cc1C(=O)C21CC(c2cccnc2)=NO1 (stereo unspecified)	52	.	.	-	-	.
COc1ccccc1C(=O)N1CCN(CCc2ccccc2)CC1	-	-	-	-	-	-
Cc1cccc(NC(=O)CN2C(=O)S/C(=C\c3cccn3-c3cccc(C(=O)O)c3)C2=O)c1	-	-	-	-	-	-
COc1ccc(OC)c(C(=O)C2COC(=O)C2)c1 (stereo unspecified)	-	56	-	-	-	-
CCS(=O)(=O)N1CCC(C(=O)c2ccc(Cl)cc2)CC1	-	-	-	-	-	-
CN1C(c2ccc(F)cc2)=CS/C1=C(/C#N)c1nnc(N2CCOCC2)n1-c1ccccc1	-	56	-	-	-	-
COc1cccc(NC(=O)C(c2ccccc2)N2CCNC(=O)C2)c1 (stereo unspecified)	-	-	-	-	-	-
Nc1c(S(=O)(=O)c2cccs2)c2nc3ccccc3nc2n1CCc1ccccc1	-	76.5	-	-	-	-
